Data published in ChEMBL document CHEMBL4725452, “Targeted Covalent Inhibition of Plasmodium FK506 Binding Protein 35” (ACS Med Chem Lett, 2020).
The source made the active and inactive calls. The calls are words filed in the database; no cut-off is given here.

Legend:
Plasmodium falciparum [1] = assay: Antiplasmodial activity against blood stage of Plasmodium falciparum 3D7 assessed as parasite growth inhibition; type: functional, organism-based
[2] = molecular target: Peptidyl-prolyl cis-trans isomerase FKBP1A (Homo sapiens, UniProt P62942); assay: Binding affinity to N-terminal 6His-SUMO-tagged human full length FKBP12 expressed in Escherichia coli BL21 (DE3) cells assessed as change in melting temperature at 40 uM by differential scanning […] analysis
Sequence of Peptidyl-prolyl cis-trans isomerase FKBP1A (P62942 whole entry): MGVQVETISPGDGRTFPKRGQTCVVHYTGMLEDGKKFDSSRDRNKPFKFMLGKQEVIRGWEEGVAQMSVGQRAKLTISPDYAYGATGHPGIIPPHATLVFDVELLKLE
In short: (§1)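 Differential scanning calorimetry. Purified protein (6His-SUMO tag removed) dialyzed into 25 mM HEPES pH 7.8, 150 mM NaCl. Protein at 0.4 mg/mL (6-9 uM), with or without compound at 40 µM, 2% DMSO (v/v). Scanned 25-90 °C, reference scans subtracted. Tm taken as midpoint of the heat capacity curve.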

Plasmodium falciparum [3] = assay: Binding affinity to N-terminal 6His-SUMO-tagged Plasmodium falciparum FKBP35 binding domain (FBD35) (Q5-A128) expressed in Escherichia coli BL21 (DE3) cells assessed as change in melting temperature at 40 uM by differential scanning […] analysis; in short: as §1
Plasmodium falciparum [4] = assay: Covalent binding affinity to N-terminal 6His-SUMO-tagged Plasmodium falciparum FKBP35 binding domain (FBD35) (Q5-A128) expressed in Escherichia coli BL21 (DE3) cells assessed as binding at C106 position by mass spectrometry
In short: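 Protein-compound reaction mixture saved in parallel with DSC. Denatured in urea/NaCl in 50 mM Tris pH 8.0, reduced with TCEP at 37 °C for 60 min, free thiols alkylated with iodoacetamide at RT in the dark for 30 min. Digested with chymotrypsin (1:100 molar) overnight at 37 °C, quenched with formic acid. Peptides resolved on C18 UPLC at 45 °C and analyzed by Q Exactive HF MS.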

Plasmodium falciparum [5] = assay: Antiplasmodial activity against blood stage of Plasmodium falciparum NF54 assessed as parasite growth inhibition
[6] = Displacement of fluorescent tracer Rap-Gly-BDP from nanoluciferse-tagged Plasmodium falciparum FKBP35 expressed in HEK293T cells incubated for 2 hrs by NanoBRET assay; type: cell-based; conditions: HEK-293T
In short: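 HEK293T cells stably expressing N-terminal NanoLuc-FKBP35 (lentiviral, puromycin-selected) plated at 0.2 x 10^6 cells/mL in Opti-MEM and incubated overnight at 37°C, 5% CO2. Rap-Gly-BDP tracer added to 1 µM for 10 min, then test compounds at varying concentrations for 2 h at 37°C. Nano-Glo substrate plus extracellular NanoLuc inhibitor added and read immediately. BRET ratio corrected against no-tracer control.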

Structure (SMILES) | Activity [2] | Activity (Plasmodium falciparum [3]) | IC50 (Plasmodium falciparum [5]) | also measured
O=C(NNC(=O)C12CC3CC(CC(C3)C1)C2)c1ccncc1 |  |  |  | IC50 (Plasmodium falciparum [1]): 250 nM
CCc1ccccc1NC(=O)CSc1nc2cccnc2[nH]1 |  |  |  | IC50 (Plasmodium falciparum [1]): 235 nM
CCC(=O)NCc1ccccc1NC(=O)CSc1nc2cccnc2[nH]1 | Not Active | inactive |  | 
C=CC(=O)NCc1ccc(NC(=O)CSc2nc3cccnc3[nH]2)cc1 | Not Active | inactive |  | Activity (Plasmodium falciparum [4]): Active
CC[C@H]1CN(Cc2ccccn2)C(=O)C2CCCC1N2S(=O)(=O)c1cc(Cl)cc(Cl)c1 (some centres undefined) |  |  | 2300 nM | 
C=CC[C@@H]1/C=C(\C)C[C@H](C)C[C@H](OC)[C@H]2O[C@@](O)(C(=O)C(=O)N3CCCC[C@H]3C(=O)O[C@H](/C(C)=C/[C@@H]3CC[C@@H](O)[C@H](OC)C3)[C@H](C)[C@@H](O)CC1=O)[C@H](C)C[C@@H]2OC [TACROLIMUS ANHYDROUS] |  |  | 1900 nM | 
C=CC(=O)NCc1ccccc1NC(=O)CSc1nc2cccnc2[nH]1 | Not Active | inactive |  | Activity (Plasmodium falciparum [4]): Active
CO[C@H]1C[C@@H]2CC[C@@H](C)[C@@](O)(O2)C(=O)C(=O)N2CCCC[C@H]2C(=O)O[C@H]([C@H](C)C[C@@H]2CC[C@@H](O)[C@H](OC)C2)CC(=O)[C@H](C)/C=C(\C)[C@@H](O)[C@@H](OC)C(=O)[C@H](C)C[C@H](C)/C=C/C=C/C=C/1C [SIROLIMUS] |  |  | 2600 nM | IC50 [6]: 34 nM
